Assay results reported in ChEMBL document CHEMBL1140029, “Design of novel histone deacetylase inhibitors” (Bioorg Med Chem Lett, 2007).

Legend:
Histone deacetylase 1 = Histone deacetylase 1 (Homo sapiens, UniProt Q13547); test: Inhibition of human HDAC1 expressed in domain of SMRT
HCT-116 [1] = test: Antiproliferative activity against HCT116 cells after 72 hrs; format: functional, cell-based, Homo sapiens
Histone deacetylase 8 = target: T1, Histone deacetylase 8 (Homo sapiens, UniProt Q9BY41); test: Inhibition of human HDAC8
T1 sequence (Q9BY41 whole entry): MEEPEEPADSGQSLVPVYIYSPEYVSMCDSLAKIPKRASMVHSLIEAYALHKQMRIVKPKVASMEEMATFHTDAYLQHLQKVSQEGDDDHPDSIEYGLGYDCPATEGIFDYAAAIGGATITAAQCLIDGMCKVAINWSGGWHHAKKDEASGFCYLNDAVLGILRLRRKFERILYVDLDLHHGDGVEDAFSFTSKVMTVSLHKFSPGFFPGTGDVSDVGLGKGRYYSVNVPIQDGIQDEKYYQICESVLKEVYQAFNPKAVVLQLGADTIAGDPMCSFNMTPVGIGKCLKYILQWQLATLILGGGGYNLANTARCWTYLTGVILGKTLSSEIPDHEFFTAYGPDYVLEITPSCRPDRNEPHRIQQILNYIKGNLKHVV
Procedure, shortened: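 HDAC8 came from the Institute for Research in Molecular Biology, Pomezia, and was used at 1–30 nM final. It was preincubated with 3× serially diluted inhibitor for 10 min at RT. Fluor-de-Lys HDAC8 substrate was added for 15 min at 37 °C, then HDAC8 developer containing SAHA. Fluorescence was read at Ex 360/Em 460 nm to give IC50.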

[2] = Bioavailability in dog at 1.2 mg/kg, po; format: ADME, organism-based, Canis lupus familiaris; settings: in vivo
[3] = Half life in rhesus monkey at 2.0 mg/kg, po; format: ADME, organism-based, Macaca mulatta; parameters: dose 2 mg/kg, route oral; settings: in vivo
Histone deacetylase 3 = Histone deacetylase 3 (Homo sapiens, UniProt O15379); test: Inhibition of human HDAC3 expressed in domain of SMRT
Procedure, shortened: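 C-terminal FLAG-tagged human HDAC3, co-expressed with the SMRT domain, was overexpressed in mammalian cells and purified on anti-FLAG matrix. Enzyme at 1–30 nM final was preincubated with 3× serially diluted inhibitor for 10 min at RT. Fluor-de-Lys substrate was then added for 60 min at 37 °C, followed by developer containing SAHA. Fluorescence was read at Ex 360/Em 460 nm to give IC50.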

[4] = Half life in dog at 1.2 mg/kg, po; format: ADME, organism-based, Canis lupus familiaris; parameters: dose 1.2 mg/kg, route oral; settings: in vivo
[5] = Plasma clearance in rhesus monkey at 1.0 mg/kg, iv; format: ADME, organism-based, Macaca mulatta; parameters: dose 1 mg/kg, route intravenous
[6] = Volume of distribution in rat at 2.0 mg/kg, iv; format: ADME, organism-based; parameters: dose 2 mg/kg, route intravenous; settings: in vivo
[7] = Plasma clearance in dog at 0.6 mg/kg, iv; format: ADME, organism-based, Canis lupus familiaris; parameters: dose 0.6 mg/kg, route intravenous
[8] = Bioavailability in rat at 4.0 mg/kg, po; format: ADME, organism-based; settings: in vivo
[9] = Plasma clearance in rat at 2.0 mg/kg, iv; format: ADME, organism-based; parameters: dose 2 mg/kg, route intravenous
Histone deacetylase 2 = Histone deacetylase 2 (Homo sapiens, UniProt Q92769); test: Inhibition of human HDAC2 expressed in domain of SMRT
[10] = Bioavailability in rhesus monkey at 2.0 mg/kg, po; format: ADME, organism-based, Macaca mulatta; settings: in vivo
[11] = Half life in rat at 4.0 mg/kg, po; format: ADME, organism-based; parameters: dose 4 mg/kg, route oral; settings: in vivo
[12] = Volume of distribution in dog at 0.6 mg/kg, iv; format: ADME, organism-based, Canis lupus familiaris; parameters: dose 0.6 mg/kg, route intravenous; settings: in vivo
[13] = target: T2, Protein deacetylase HDAC6 (Homo sapiens, UniProt Q9UBN7); test: Inhibition of human HDAC6
T2 sequence (Q9UBN7 whole entry): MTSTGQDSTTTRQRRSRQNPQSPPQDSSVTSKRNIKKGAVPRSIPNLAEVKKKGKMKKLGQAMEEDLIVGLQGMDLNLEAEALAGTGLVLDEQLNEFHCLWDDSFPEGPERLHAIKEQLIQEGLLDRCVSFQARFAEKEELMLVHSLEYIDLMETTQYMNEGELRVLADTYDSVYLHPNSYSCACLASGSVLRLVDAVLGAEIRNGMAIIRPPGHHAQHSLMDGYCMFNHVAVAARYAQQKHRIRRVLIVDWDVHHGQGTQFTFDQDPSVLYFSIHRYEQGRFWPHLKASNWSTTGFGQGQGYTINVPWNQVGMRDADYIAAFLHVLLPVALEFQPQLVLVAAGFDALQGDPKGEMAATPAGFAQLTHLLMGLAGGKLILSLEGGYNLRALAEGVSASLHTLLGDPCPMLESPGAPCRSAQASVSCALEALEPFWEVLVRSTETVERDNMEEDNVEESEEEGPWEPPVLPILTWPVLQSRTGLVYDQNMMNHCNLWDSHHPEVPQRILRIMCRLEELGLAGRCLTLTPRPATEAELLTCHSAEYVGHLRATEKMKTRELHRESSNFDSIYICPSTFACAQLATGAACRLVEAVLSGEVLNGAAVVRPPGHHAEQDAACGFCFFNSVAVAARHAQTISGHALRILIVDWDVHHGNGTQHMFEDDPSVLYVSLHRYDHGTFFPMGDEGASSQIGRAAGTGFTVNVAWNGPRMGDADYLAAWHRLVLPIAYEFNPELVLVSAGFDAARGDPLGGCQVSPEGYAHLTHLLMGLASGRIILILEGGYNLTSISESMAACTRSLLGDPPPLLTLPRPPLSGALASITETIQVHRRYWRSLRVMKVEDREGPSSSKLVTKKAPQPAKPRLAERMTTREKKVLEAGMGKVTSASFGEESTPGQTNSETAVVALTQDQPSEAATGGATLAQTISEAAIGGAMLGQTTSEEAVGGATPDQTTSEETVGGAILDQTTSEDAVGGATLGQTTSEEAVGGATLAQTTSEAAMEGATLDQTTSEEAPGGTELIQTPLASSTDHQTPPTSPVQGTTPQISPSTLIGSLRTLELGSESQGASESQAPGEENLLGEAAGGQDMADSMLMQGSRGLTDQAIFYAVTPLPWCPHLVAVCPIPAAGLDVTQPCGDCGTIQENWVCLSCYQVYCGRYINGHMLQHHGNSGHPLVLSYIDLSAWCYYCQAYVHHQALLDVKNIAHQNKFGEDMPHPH
Procedure, shortened: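 C-terminal FLAG-tagged human HDAC6 overexpressed in mammalian cells, anti-FLAG affinity-purified, 1–30 nM final. Inhibitor serially diluted 3-fold in DMSO from 10 mM stock, then 20-fold into assay buffer. Enzyme preincubated with compound 10 min at RT. Fluor-de-Lys substrate added, 60 min at 37 °C. Developer containing SAHA added, fluorescence read at Ex 360/Em 460 nm. IC50 reported.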

[14] = Volume of distribution in rhesus monkey at 1.0 mg/kg, iv; format: ADME, organism-based, Macaca mulatta; parameters: dose 1 mg/kg, route intravenous; settings: in vivo
HCT-116 [15] = test: Antiproliferative activity against HCT116 cells after 96 hrs; format: functional, cell-based; settings: Homo sapiens, HCT-116, 96 h
[16] = Homo sapiens, HCT-116, 72 h, read-out: IC50

Chain of Histone deacetylase 1 (Q13547 whole entry, the tested form may be a part): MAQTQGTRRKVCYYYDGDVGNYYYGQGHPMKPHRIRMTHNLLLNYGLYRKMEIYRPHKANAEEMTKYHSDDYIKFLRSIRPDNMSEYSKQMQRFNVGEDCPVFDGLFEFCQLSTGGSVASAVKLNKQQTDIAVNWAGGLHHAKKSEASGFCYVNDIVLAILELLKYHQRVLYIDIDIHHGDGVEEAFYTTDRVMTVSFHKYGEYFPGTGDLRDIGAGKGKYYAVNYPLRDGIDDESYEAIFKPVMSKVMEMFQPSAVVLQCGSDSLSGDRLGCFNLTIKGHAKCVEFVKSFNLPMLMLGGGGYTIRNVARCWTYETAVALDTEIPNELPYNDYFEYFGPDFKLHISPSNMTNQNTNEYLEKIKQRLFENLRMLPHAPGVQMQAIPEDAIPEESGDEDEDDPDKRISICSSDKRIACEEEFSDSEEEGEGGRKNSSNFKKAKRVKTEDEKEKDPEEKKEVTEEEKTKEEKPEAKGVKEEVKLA
Chain of Histone deacetylase 2 (Q92769 whole entry, the tested form may be a part): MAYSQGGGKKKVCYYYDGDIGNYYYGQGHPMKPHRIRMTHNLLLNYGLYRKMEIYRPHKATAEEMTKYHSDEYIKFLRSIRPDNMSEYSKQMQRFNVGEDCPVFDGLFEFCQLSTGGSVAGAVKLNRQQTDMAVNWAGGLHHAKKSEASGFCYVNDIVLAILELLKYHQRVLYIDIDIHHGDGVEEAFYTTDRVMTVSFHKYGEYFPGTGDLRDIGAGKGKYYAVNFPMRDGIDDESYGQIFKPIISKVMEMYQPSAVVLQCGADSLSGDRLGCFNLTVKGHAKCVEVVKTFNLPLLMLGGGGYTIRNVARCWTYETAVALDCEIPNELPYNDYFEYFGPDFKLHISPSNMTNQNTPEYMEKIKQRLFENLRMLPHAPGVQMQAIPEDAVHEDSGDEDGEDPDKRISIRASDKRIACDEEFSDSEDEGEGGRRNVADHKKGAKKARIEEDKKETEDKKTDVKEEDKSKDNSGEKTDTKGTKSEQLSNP
Chain of Histone deacetylase 3 (O15379 whole entry, the tested form may be a part): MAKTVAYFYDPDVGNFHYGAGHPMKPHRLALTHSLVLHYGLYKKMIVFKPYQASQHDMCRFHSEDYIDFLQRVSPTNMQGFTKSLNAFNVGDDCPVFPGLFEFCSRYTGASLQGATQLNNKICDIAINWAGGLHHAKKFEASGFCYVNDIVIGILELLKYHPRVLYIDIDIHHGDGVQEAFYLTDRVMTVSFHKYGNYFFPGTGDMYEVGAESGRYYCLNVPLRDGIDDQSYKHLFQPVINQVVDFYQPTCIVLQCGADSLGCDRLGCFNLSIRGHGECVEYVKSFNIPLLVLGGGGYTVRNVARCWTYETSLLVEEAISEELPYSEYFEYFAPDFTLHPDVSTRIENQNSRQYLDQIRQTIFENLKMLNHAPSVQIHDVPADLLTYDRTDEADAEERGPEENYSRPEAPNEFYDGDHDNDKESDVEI

Row | IC50 (Histone deacetylase 1) [µM] | IC50 (HCT-116 [1]; [16]) [µM] | Structure (SMILES) | other results
1 | 0.048 | 0.425 | Nc1ccccc1NC(=O)c1ccc(C(F)(C(=O)Nc2ccccc2)C(=O)Nc2ccccc2)cc1 | –
2 | 7.19 | – | CN(C(=O)C(C(=O)N(C)c1ccccc1)c1ccc(C(=O)Nc2ccccc2N)cc1)c1ccccc1 | IC50 (HCT-116 [1]; hct-116): Not Active
3 | 0.094 | 0.773 | Nc1ccccc1NC(=O)c1ccc(C(O)(C(=O)Nc2ccccc2)C(=O)Nc2ccccc2)cc1 | –
4 | 0.198 | 2.12 | CC(C(=O)Nc1ccccc1)(C(=O)Nc1ccccc1)c1ccc(C(=O)Nc2ccccc2N)cc1 | –
5 | 0.035 | 0.383 | COc1cccc(NC(=O)C(C(=O)Nc2cccc(OC)c2)c2ccc(C(=O)Nc3ccccc3N)cc2)c1 | –
6 | 0.045 | 0.542 | Nc1ccccc1NC(=O)c1ccc(C(C(=O)Nc2cccc(N3CCOCC3)c2)C(=O)Nc2cccc(N3CCOCC3)c2)cc1 | –
7 | 0.021 | 0.22 | Nc1ccccc1NC(=O)c1ccc(C(C(=O)Nc2ccc3c(c2)OCCO3)C(=O)Nc2ccc3c(c2)OCCO3)cc1 | –
8 | 20 | – | O=C(NO)c1ccccc1 [BENZOHYDROXAMATE] | –
9 | 0.056 | 0.607 | Nc1ccccc1NC(=O)c1ccc(C(C(=O)Nc2cccc(F)c2)C(=O)Nc2cccc(F)c2)cc1 | –
10 | 625 | – | CC(=O)NO [ACETOHYDROXAMIC ACID] | –

More lines, now with the values behind:

Row | Structure (SMILES) | IC50 (Histone deacetylase 1) [µM] | IC50 (HCT-116 [1]; [16]) [µM] | other results
11 | O=C(NO)c1ccc(C(C(=O)Nc2ccccc2)C(=O)Nc2ccccc2)cc1 | 0.005 | – | –
12 | Nc1ccccc1NC(=O)c1ccc(C(C(=O)Nc2ccccc2)C(=O)Nc2ccccc2)cc1 | 0.036 | 0.171 | IC50 (Histone deacetylase 8): > 10 µM; bioavailability [2]: 88%; half-life [3]: 10.4 h; IC50 (Histone deacetylase 3): 0.697 µM; half-life [4]: 8.5 h; clearance [5]: 12 mL/min/kg; Vd [6]: 12 L/kg; clearance [7]: 3 mL/min/kg; bioavailability [8]: 88%; clearance [9]: 55 mL/min/kg; IC50 (Histone deacetylase 2): 0.313 µM; bioavailability [10]: 27%; half-life [11]: 3.8 h; Vd [12]: 1.8 L/kg; IC50 [13]: > 10 µM; Vd [14]: 1.7 L/kg
13 | N#Cc1cccc(NC(=O)C(C(=O)Nc2cccc(C#N)c2)c2ccc(C(=O)Nc3ccccc3N)cc2)c1 | 0.034 | – | IC50 (HCT-116 [15]): 0.5 µM
14 | COc1ccccc1NC(=O)C(C(=O)Nc1ccccc1OC)c1ccc(C(=O)Nc2ccccc2N)cc1 | 0.047 | 0.394 | –
15 | Nc1ccccc1NC(=O)c1ccc(CC(C(=O)Nc2ccccc2)C(=O)Nc2ccccc2)cc1 | 0.047 | 0.579 | –
16 | CC(C)(C)c1ccc(C(=O)NO)cc1 | 0.715 | – | –
17 | Nc1ccccc1NC(=O)c1ccc(C(C(=O)Nc2cccc3cccnc23)C(=O)Nc2cccc3cccnc23)cc1 | 0.103 | 1.2 | –
18 | Nc1ccccc1NC(=O)c1ccc(C(C(=O)NCc2ccccc2)C(=O)NCc2ccccc2)cc1 | 0.199 | 0.596 | –
19 | Nc1ccccc1NC(=O)c1ccc(C(C(=O)Nc2ccc(F)cc2)C(=O)Nc2ccc(F)cc2)cc1 | 0.063 | – | IC50 (HCT-116 [15]): 0.222 µM
20 | Nc1ccccc1NC(=O)c1ccc(C(C(=O)NCCCc2ccccc2)C(=O)NCCCc2ccccc2)cc1 | 0.229 | 0.987 | –
21 | CC(Cc1ccc(C(=O)Nc2ccccc2N)cc1)(C(=O)Nc1ccccc1)C(=O)Nc1ccccc1 | 0.2 | 2.52 | –
22 | CN(C(=O)C(C(=O)Nc1ccccc1)c1ccc(C(=O)Nc2ccccc2N)cc1)c1ccccc1 (stereo unspecified) | 0.196 | 1.15 | –
